Source: ChEMBL document CHEMBL1129989, “Minor structural differences in Boc-CCK-4 derivatives dictate affinity and selectivity for CCK-A and CCK-B receptors” (J Med Chem, 1997)
*1 amine or outer side, *2 acyl side, *3 side chain or, on linkers, in order; H or OH if unused. Where a SMILES comes first, the peptide text is derived from it. Side-chain parts run from the residue outwards. The star is where a group is joined. NH(4-MeO-phenyl) = COc1ccc(N*)cc1; pNA = O=[N+]([O-])c1ccc(N*)cc1; X2 = O=[N+]([O-])c1cccc(N*)c1; NH(3-MeOPh) = COc1cccc(N*)c1; 3Abz = Nc1cccc(C(=O)O)c1; 4Abz = Nc1ccc(C(=O)O)cc1; X1 = CC(=O)c1ccc(N*)cc1; 2Abz = Nc1ccccc1C(=O)O; Boc = CC(C)(C)OC(=O)*; CO = O=C([*:1])[*:2]

Assays:
[1] = species on record: Cavia porcellus; assay: Concentration that stimulated amylase release in guinea pig pancreatic acini relative to CCK-8; format: functional
[2] = species on record: Cavia porcellus; assay: The maximal response elicited by the compound (concentration of 100 uM) relative to the maximal response elicited by CCK-8 (1 uM) in the PI hydrolysis assay; format: functional
[3] = molecular target: T1, Cholecystokinin receptor type A (Cavia porcellus, UniProt Q63931); assay: Displacement of [125I]- BH-CCK-8 from Cholecystokinin type A receptor of guinea pig pancreas
T1 sequence (Q63931 whole entry): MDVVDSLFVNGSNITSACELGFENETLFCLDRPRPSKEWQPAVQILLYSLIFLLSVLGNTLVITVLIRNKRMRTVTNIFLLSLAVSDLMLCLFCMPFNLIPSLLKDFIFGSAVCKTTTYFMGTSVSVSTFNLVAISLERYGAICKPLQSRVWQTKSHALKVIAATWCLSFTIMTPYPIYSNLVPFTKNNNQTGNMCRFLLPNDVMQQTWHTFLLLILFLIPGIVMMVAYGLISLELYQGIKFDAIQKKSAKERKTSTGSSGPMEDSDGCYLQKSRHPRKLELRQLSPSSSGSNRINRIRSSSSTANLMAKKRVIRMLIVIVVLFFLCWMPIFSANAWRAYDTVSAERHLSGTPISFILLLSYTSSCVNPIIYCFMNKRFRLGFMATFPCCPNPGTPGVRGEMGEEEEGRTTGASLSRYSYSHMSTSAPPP
How it was run: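 Competition binding in pancreas and cortex tissue membranes with [125I]Bolton–Hunter CCK-8 as radioligand. […] Values are means ± SE over several determinations, each run in duplicate with <5% sample variability.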

[4] = species on record: Cavia porcellus; assay: Relative affinity for type B (cortex) over type A (pancreatic) cholecystokinin receptors
How it was run: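 Selectivity ratio is IC50 in cortex divided by IC50 in pancreas. Both IC50s come from displacement of specific [125I]Bolton–Hunter CCK-8 binding, each determination run in duplicate.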

[5] = test system: NCI-H345; assay: The maximal response elicited by the compound (concentration of 10 uM) relative to the maximal response elicited by CCK-8; format: functional, Homo sapiens
[6] = test system: NCI-H345; assay: Concentration that produced 50% of the maximal response in intracellular calcium mobilization in the NCI-H345 cells.; format: functional, cell-based; details: Homo sapiens
How it was run: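 NCI-H345 cells carry the CCK-B/gastrin receptor. Intracellular calcium mobilization was read by indo-1 fluorescence. […] Values are means ± SE of several determinations.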

[7] = test system: NCI-H345; assay: The maximal response elicited by the compound (concentration of 1 uM) relative to the maximal response elicited by CCK-8; format: functional, Homo sapiens
[8] = molecular target: Cholecystokinin type B receptor (Cavia porcellus); assay: Displacement of [125I]- BH-CCK-8 from Cholecystokinin type B receptor of guinea pig cortex

Row | Structure (SMILES) | IC50 [3] [nM] | C/P [4] | EC50 [6] [nM] | IC50 [8] [nM] | EC50 [1] [nM] | Max response [2] [%] | Max response [5] [%] | Max response [7] [%]
1 | CC(=O)c1ccc(NC(=O)NCCCC[C@H](NC(=O)[C@H](Cc2c[nH]c3ccccc23)NC(=O)OC(C)(C)C)C(=O)N[C@@H](CC(=O)O)C(=O)N[C@@H](Cc2ccccc2)C(N)=O)cc1 (Boc-WK([CO-X1])DF-NH2) | 46 | 0.26 | 120 | – | 85 | 80 | 91 | –
2 | CC(C)(C)OC(=O)N[C@@H](Cc1c[nH]c2ccccc12)C(=O)N[C@@H](CCCCNC(=O)Nc1cccc([N+](=O)[O-])c1)C(=O)N[C@@H](CC(=O)O)C(=O)N[C@@H](Cc1ccccc1)C(N)=O (Boc-WK([CO-X2])DF-NH2) | 5.8 | 210 | – | – | – | – | – | –
3 | CC(C)(C)OC(=O)N[C@@H](Cc1c[nH]c2ccccc12)C(=O)N[C@@H](CCCCNC(=O)Nc1ccc([N+](=O)[O-])cc1)C(=O)N[C@@H](CC(=O)O)C(=O)N[C@@H](Cc1ccccc1)C(N)=O (Boc-WK([CO-pNA])DF-NH2) | 41 | 0.75 | 47 | – | 39 | 74 | – | 94
4 | COC(=O)c1ccc(NC(=O)NCCCC[C@H](NC(=O)[C@H](Cc2c[nH]c3ccccc23)NC(=O)OC(C)(C)C)C(=O)N[C@@H](CC(=O)O)C(=O)N[C@@H](Cc2ccccc2)C(N)=O)cc1 (Boc-WK([CO-4Abz-OMe])DF-NH2) | 71 | – | – | – | – | – | – | –
5 | COC(=O)c1ccccc1NC(=O)NCCCC[C@H](NC(=O)[C@H](Cc1c[nH]c2ccccc12)NC(=O)OC(C)(C)C)C(=O)N[C@@H](CC(=O)O)C(=O)N[C@@H](Cc1ccccc1)C(N)=O (Boc-WK([CO-2Abz-OMe])DF-NH2) | – | 91 | – | 3100 | – | – | – | –

Now from value to molecule, other results behind:

Row | IC50 [3] [nM] | C/P [4] | EC50 [6] [nM] | IC50 [8] [nM] | Structure (SMILES) | EC50 [1] [nM] | Max response [2] [%] | Max response [5] [%] | Max response [7] [%]
6 | 9.4 | 150 | – | – | COc1cccc(NC(=O)NCCCC[C@H](NC(=O)[C@H](Cc2c[nH]c3ccccc23)NC(=O)OC(C)(C)C)C(=O)N[C@@H](CC(=O)O)C(=O)N[C@@H](Cc2ccccc2)C(N)=O)c1 (Boc-WK([CO-NH(3-MeOPh)])DF-NH2) | – | – | – | –
7 | 15 | 67 | – | – | COC(=O)c1cccc(NC(=O)NCCCC[C@H](NC(=O)[C@H](Cc2c[nH]c3ccccc23)NC(=O)OC(C)(C)C)C(=O)N[C@@H](CC(=O)O)C(=O)N[C@@H](Cc2ccccc2)C(N)=O)c1 (Boc-WK([CO-3Abz-OMe])DF-NH2) | – | – | – | –
8 | 14 | 50 | – | – | COc1ccc(NC(=O)NCCCC[C@H](NC(=O)[C@H](Cc2c[nH]c3ccccc23)NC(=O)OC(C)(C)C)C(=O)N[C@@H](CC(=O)O)C(=O)N[C@@H](Cc2ccccc2)C(N)=O)cc1 (Boc-WK([CO-NH(4-MeO-phenyl)])DF-NH2) | – | – | – | –
